Active and inactive are the calls of the source. The calls are words filed in the database; no cut-off is given here.
Assays:
[1] = Oral bioavailability in Sprague-Dawley rat at 2.06 mg/kg; type: ADME, organism-based; settings: in vivo
In short: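 Male SD rats received a single p.o. or i.v. dose (n = 8 per route) in 5% ethanol, 10% HPCD and phosphate buffer, pH 7.5-8.0. At 5, 15, 30, 60, 90, 120, 240 and 360 min one rat was sacrificed per time point. EDTA plasma was assayed by high turbulence LC-MS/MS. Cmax and bioavailability were taken from oral dosing; volume of distribution is at steady state.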

Mus musculus [2] = assay: Decrease in glucose level in human ApoB100/CETP transgenic mouse at 20 mg/kg, po after 6 weeks relative to control; type: functional; set-up: scale not given: the % may be the effect or the level left
L6 [3] = assay: Effect on fatty acid oxidation in rat L6 cells; type: functional, cell-based
In short: (§1)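 Rat L6 myoblasts differentiated 5 days in 2% serum, then treated 42 h with compound (refreshed at 24 h), followed by 6 h with 0.4 mM palmitate containing [9,10-3H]-palmitic acid on 2% fatty-acid-free BSA. Stopped with 10% TCA; released 3H-H2O collected by overnight equilibration at 50 °C and counted.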

Mus musculus [4] = assay: Decrease in total ketone bodies level in human ApoB100/CETP transgenic mouse at 20 mg/kg, po after 6 weeks relative to control; type: functional; set-up: scale not given: the % may be the effect or the level left
Mus musculus [5] = assay: Decrease in total cholesterol level in human ApoB100/CETP transgenic mouse at 10 mg/kg, po after 6 weeks relative to control; type: functional; set-up: scale not given: the % may be the effect or the level left
Mus musculus [6] = assay: Increase in total ketone bodies level in human ApoB100/CETP transgenic mouse at 5 mg/kg, po after 6 weeks relative to control; type: functional
Mus musculus [7] = assay: Decrease in glucose level in human ApoB100/CETP transgenic mouse at 10 mg/kg, po after 6 weeks relative to control; type: functional; set-up: scale not given: the % may be the effect or the level left
Mus musculus [8] = assay: Increase in HDL level in human ApoB100/CETP transgenic mouse at 20 mg/kg, po after 6 weeks relative to control; type: functional
L6 [9] = assay: Effect on glucose oxidation in rat L6 cells; type: functional, cell-based
In short: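 Differentiated rat L6 cells handled as for the fatty acid oxidation assay, with tritiated palmitate replaced by 10 µCi/mL [5-3H]-D-glucose; oxidation measured as 3H-H2O released into medium after TCA stop, collected by overnight equilibration at 50 °C and scintillation counting. FCCP served as positive control.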

Mus musculus [10] = assay: Decrease in HbA1c level in human ApoB100/CETP transgenic mouse at 5 mg/kg, po after 6 weeks relative to control; type: functional; set-up: scale not given: the % may be the effect or the level left
Mus musculus [11] = assay: Increase in insulin level in human ApoB100/CETP transgenic mouse at 20 mg/kg, po after 6 weeks by ELISA relative to control; type: functional
Mus musculus [12] = assay: Decrease in triglycerides level in human ApoB100/CETP transgenic mouse at 5 mg/kg, po after 6 weeks relative to control; type: functional; set-up: scale not given: the % may be the effect or the level left
[13] = molecular target: T1, Peroxisome proliferator-activated receptor alpha (Mus musculus) (UniProt P23204); assay: Agonist activity at mouse PPAR alpha expressed in HEK293 cells up to 30 uM by PPAR-GAL4 transactivation assay; type: functional, cell-based
T1 sequence (whole entry): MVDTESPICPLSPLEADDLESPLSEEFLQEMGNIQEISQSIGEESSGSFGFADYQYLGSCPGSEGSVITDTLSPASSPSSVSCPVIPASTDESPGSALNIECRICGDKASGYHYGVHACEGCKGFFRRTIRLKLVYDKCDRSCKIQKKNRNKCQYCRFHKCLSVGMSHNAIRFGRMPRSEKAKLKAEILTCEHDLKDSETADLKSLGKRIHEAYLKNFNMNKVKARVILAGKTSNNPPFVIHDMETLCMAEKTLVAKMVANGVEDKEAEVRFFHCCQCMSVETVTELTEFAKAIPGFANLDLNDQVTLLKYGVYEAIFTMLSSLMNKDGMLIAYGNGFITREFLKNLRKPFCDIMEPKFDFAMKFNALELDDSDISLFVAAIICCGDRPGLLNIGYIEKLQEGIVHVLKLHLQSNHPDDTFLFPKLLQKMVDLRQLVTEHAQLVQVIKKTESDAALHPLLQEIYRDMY

[14] = molecular target: T2, Peroxisome proliferator-activated receptor delta (Homo sapiens, UniProt Q03181)
T2 sequence (Q03181 whole entry): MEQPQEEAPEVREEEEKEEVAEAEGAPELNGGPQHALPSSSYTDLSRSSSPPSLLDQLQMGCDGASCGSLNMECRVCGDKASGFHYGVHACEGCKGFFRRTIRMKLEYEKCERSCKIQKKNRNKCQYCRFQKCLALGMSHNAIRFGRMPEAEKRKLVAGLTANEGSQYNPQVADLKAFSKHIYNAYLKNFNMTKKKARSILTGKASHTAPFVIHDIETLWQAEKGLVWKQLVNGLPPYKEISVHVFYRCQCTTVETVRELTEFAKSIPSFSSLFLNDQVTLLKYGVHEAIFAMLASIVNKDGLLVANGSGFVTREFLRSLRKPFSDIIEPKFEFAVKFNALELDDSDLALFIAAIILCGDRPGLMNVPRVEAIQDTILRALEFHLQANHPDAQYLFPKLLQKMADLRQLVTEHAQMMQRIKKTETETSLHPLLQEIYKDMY

Mus musculus [15] = assay: Decrease in LDL level in human ApoB100/CETP transgenic mouse at 10 mg/kg, po after 6 weeks relative to control; type: functional; set-up: scale not given: the % may be the effect or the level left
Mus musculus [16] = assay: Decrease in HbA1c level in human ApoB100/CETP transgenic mouse at 20 mg/kg, po after 6 weeks relative to control; type: functional; set-up: scale not given: the % may be the effect or the level left
Mus musculus [17] = assay: Decrease in insulin level in human ApoB100/CETP transgenic mouse at 10 mg/kg, po after 6 weeks by ELISA relative to control; type: functional; set-up: scale not given: the % may be the effect or the level left
Mus musculus [18] = assay: Decrease in glucose level in human ApoB100/CETP transgenic mouse at 5 mg/kg, po after 6 weeks relative to control; type: functional; set-up: scale not given: the % may be the effect or the level left
Mus musculus [19] = assay: Decrease in total ketone bodies level in human ApoB100/CETP transgenic mouse at 10 mg/kg, po after 6 weeks relative to control; type: functional; set-up: scale not given: the % may be the effect or the level left
Mus musculus [20] = assay: Decrease in HbA1c level in human ApoB100/CETP transgenic mouse at 10 mg/kg, po after 6 weeks relative to control; type: functional; set-up: scale not given: the % may be the effect or the level left
L6 [21] = assay: Effect on increase in fatty acid oxidation in rat L6 cells relative to GW-501516; type: functional; set-up: concentration or dose not given beside the values; in short: as §1

O=C(O)COc1ccc(SCC=C(c2ccc(Br)cc2)c2ccc(Br)cc2)cc1Cl
bioavailability [1]: 46% | Activity (Mus musculus [2]): 5% | EC50 (L6 [3]): 30 nM | Activity (Mus musculus [4]): 29% | Activity (Mus musculus [5]): 14% | Activity (Mus musculus [6]): 5% | Activity (Mus musculus [7]): 2% | Activity (Mus musculus [8]): 33% | Activity (L6 [9]): inactive | Activity (Mus musculus [10]): 4% | Activity (Mus musculus [11]): 3% | Activity (Mus musculus [12]): 15% | Activity [13]: inactive | EC50 [14]: 53 nM | Activity (Mus musculus [15]): 12% | Activity (Mus musculus [16]): 12% | Activity (Mus musculus [17]): 8% | Activity (Mus musculus [18]): 3% | Activity (Mus musculus [19]): 10% | Activity (Mus musculus [20]): 9% | Activity (L6 [21]): 109%
